Assay results taken from ChEMBL document CHEMBL3232843, “Novel pyrrolidine diketopiperazines selectively inhibit melanoma cells via induction of late-onset apoptosis” (J Med Chem, 2014).
Activity calls are given as the source filed them. No cut-off for these calls is given here.

Key:
[1] = (§1) Cytotoxicity against mouse B16F10 cells expressing p53 mutant after 48 hrs by hexosaminidase assay; type: functional, cell-based; conditions: B16-F10, 48 h
How it was run: (§2)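 SK-MEL-28 or B16/F10 cells plated in 96-well plates, grown overnight, then treated with 0–50 µM compound for 48 h. Cells washed with PBS, given hexosaminidase substrate for 30 min at 37 °C, then developer. Absorbance read at 405 nm. Percent viability = treated/control absorbance × 100.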

B16-F10 = test: as §1; type: functional, cell-based; how it was run: as §2
A549 [2] = test: Cytotoxicity against human A549 cells after 72 hrs by CellTiter-Glo luminescence assay; type: functional, cell-based; conditions: A549, 72 h
How it was run: (§3)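 1250 cells per well in serum-free medium (F12 for CHO-K1 and A549, DMEM for M14). Compounds given as 10-point 1:3 serial dilutions from a 300 µM stock, plus a gefitinib control. Incubated 72 h at 37 °C, 5% CO2. CellTiter-Glo added for 15 min at room temperature, then luminescence read. Viability normalized to media-only wells (0%) and 1% DMSO wells (100%). Run in triplicate.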

M14 [3] = test: Cytotoxicity against human M14 cells assessed as cell viability at 100 uM after 4 hrs using GF-AFC as substrate by ApoTox-Glo triplex assay; type: functional, cell-based
How it was run: (§4)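 M14 cells, 1250 per well, in serum-free DMEM, settled 4 h, then given 1:3 serial dilutions. Ionomycin, terfenadine and panobinostat were the controls. Incubated 4, 24, 48 or 72 h at 37 °C. A reagent containing 400 µM GF-AFC (live-cell protease, ex 400/em 505 nm) and 400 µM bis-AAF-R110 (dead-cell protease, ex 485/em 520 nm) was applied for 30 min at 37 °C. Caspase-Glo 3/7 (DEVD) luminescence was then read after 30 min at room temperature.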

M14 [4] = test: Induction of apoptosis human M14 cells assessed as caspase activity at 100 uM after 72 hrs using DEVD peptide as substrate by ApoTox-Glo triplex assay; type: functional, cell-based; how it was run: as §4
M14 [5] = test: Induction of apoptosis human M14 cells assessed as caspase activity at 100 uM after 4 hrs using DEVD peptide as substrate by ApoTox-Glo triplex assay; type: functional, cell-based; how it was run: as §4
M14 [6] = test: Induction of apoptosis human M14 cells assessed as caspase activity at 100 uM after 24 hrs using DEVD peptide as substrate by ApoTox-Glo triplex assay relative to control; type: functional
How it was run: (§5)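 M14 #5 cells, 1250 per well in serum-free DMEM, pre-incubated 4 h at 37 °C, 5% CO2. Compounds added as 1:3 serial dilutions; incubated 4, 24, 48 and 72 h. Per time point, a reagent containing 400 µM GF-AFC (live-cell protease) and 400 µM bis-AAF-R110 (dead-cell protease) was added for 30 min at 37 °C, then fluorescence was read. Caspase-Glo 3/7 was added next, 30 min at room temperature, then luminescence.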

[7] = target: T1, Protein deacetylase HDAC6 (Homo sapiens) (UniProt Q9UBN7); test: Inhibition of HDAC6 (unknown origin) up to 100 uM
T1 sequence (whole entry): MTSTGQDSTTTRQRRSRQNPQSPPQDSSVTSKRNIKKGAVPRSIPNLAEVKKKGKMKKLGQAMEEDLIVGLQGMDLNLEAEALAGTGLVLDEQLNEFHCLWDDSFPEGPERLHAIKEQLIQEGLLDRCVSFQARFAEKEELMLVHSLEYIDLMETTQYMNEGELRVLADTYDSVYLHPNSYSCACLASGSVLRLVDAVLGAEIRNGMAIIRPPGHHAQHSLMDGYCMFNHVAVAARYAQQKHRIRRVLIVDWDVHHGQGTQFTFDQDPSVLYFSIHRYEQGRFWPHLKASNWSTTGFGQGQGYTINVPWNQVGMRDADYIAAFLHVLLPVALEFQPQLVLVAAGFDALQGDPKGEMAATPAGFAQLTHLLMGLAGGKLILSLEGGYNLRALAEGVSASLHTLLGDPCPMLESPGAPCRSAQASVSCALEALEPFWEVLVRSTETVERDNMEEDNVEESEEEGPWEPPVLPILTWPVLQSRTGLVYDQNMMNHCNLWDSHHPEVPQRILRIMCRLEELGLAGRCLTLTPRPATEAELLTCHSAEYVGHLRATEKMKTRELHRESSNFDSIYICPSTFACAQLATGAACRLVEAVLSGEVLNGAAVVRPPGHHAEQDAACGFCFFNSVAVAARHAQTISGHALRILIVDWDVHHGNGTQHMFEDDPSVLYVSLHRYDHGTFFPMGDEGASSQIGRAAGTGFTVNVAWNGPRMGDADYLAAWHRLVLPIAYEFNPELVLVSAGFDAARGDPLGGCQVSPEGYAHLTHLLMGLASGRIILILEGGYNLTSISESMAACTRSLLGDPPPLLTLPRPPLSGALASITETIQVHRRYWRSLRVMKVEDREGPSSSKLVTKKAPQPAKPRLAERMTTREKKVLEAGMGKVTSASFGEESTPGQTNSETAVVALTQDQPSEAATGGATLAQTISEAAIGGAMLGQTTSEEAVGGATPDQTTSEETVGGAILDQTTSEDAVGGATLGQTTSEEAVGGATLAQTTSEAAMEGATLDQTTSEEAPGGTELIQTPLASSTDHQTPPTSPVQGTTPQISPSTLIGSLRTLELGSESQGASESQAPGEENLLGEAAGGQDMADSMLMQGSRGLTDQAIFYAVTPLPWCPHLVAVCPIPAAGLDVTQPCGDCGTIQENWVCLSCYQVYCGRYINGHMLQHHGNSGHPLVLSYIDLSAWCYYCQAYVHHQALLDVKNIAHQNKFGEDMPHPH

SK-MEL-28 [8] = test: Cytotoxicity against human SK-MEL-28 cells expressing B-raf V600E mutant after 48 hrs by hexosaminidase assay; type: functional, cell-based; how it was run: as §2
M14 [9] = test: Cytotoxicity against human M14 cells assessed as cell viability at 100 uM after 24 hrs by CellTiter-Glo luminescence assay; type: functional, cell-based
How it was run: (§6)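 M14 cells, 1250 per well, in serum-free DMEM. Compounds given in 10-point 1:3 dilution series starting at 100 µM; controls were gefitinib, doxorubicin and ionomycin. Incubated at 37 °C, 5% CO2. CellTiter-Glo luminescence read at 4, 24, 48 and 72 h. Viability normalized to media-only wells and 1% DMSO-treated wells.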

[10] = Cytotoxicity against mouse B16F10 cells expressing p53 mutant at 10 uM after 48 hrs by hexosaminidase assay; type: functional; conditions: B16-F10, 48 h; how it was run: as §2
M14 [11] = test: Cytotoxicity against human M14 cells assessed as cell viability at 100 uM after 4 hrs by CellTiter-Glo luminescence assay; type: functional, cell-based; how it was run: as §6
M14 [12] = test: Cytotoxicity against human M14 cells assessed as cell viability after 48 hrs using bis-AAF-R110 as substrate by ApoTox-Glo triplex assay; type: functional, cell-based; how it was run: as §4
[13] = Cytotoxicity against CHOK1 cells after 72 hrs by CellTiter-Glo luminescence assay; type: cell-based; conditions: Cricetulus griseus, CHO-K1, 72 h; how it was run: as §3
M14 [14] = test: Cytotoxicity against human M14 cells assessed as cell viability after 48 hrs using GF-AFC as substrate by ApoTox-Glo triplex assay; type: functional, cell-based; how it was run: as §4
[15] = target: Histone deacetylase 2 (Homo sapiens) (UniProt Q92769); test: Inhibition of HDAC2 (unknown origin) up to 100 uM
Chain of Histone deacetylase 2 (Homo sapiens) (Q92769 whole entry): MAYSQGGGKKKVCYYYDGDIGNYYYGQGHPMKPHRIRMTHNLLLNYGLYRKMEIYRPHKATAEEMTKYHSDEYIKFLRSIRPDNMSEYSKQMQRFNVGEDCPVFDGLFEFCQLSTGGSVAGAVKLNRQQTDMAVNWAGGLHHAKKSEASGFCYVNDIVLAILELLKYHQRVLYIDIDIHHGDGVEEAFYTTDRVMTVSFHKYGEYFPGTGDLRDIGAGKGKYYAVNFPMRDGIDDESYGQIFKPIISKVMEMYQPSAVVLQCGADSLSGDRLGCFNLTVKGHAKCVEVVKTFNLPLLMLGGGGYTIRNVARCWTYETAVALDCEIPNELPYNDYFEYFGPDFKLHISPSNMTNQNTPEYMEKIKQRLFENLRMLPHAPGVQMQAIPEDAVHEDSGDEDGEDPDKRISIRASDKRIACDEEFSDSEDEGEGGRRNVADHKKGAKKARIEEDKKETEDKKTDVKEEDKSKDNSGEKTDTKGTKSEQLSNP

M14 [16] = test: Cytotoxicity against human M14 cells assessed as cell viability at 100 uM after 4 hrs using bis-AAF-R110 as substrate by ApoTox-Glo triplex assay; type: functional, cell-based; how it was run: as §4
[17] = target: Histone deacetylase 1 (Homo sapiens) (UniProt Q13547); test: Inhibition of HDAC1 (unknown origin) up to 100 uM
Chain of Histone deacetylase 1 (Homo sapiens) (Q13547 whole entry): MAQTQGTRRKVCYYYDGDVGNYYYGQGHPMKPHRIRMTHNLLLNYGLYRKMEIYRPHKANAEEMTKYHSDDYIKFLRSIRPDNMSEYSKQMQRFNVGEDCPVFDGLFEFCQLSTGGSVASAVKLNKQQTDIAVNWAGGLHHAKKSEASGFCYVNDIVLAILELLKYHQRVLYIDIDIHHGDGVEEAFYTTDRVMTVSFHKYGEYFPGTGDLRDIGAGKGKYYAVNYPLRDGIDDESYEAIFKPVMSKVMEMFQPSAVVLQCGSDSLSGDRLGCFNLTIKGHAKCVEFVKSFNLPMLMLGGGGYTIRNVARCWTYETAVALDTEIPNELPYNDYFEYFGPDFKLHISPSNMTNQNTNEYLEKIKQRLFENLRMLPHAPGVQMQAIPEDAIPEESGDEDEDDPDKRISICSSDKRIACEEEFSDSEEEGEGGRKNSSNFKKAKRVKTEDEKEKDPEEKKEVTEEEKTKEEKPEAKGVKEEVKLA

M14 [18] = test: Induction of apoptosis human M14 cells assessed as caspase activity at 100 uM after 48 hrs using DEVD peptide as substrate by ApoTox-Glo triplex assay relative to control; type: functional; how it was run: as §5
M14 [19] = test: Cytotoxicity against human M14 cells assessed as cell viability at 100 uM after 48 hrs by CellTiter-Glo luminescence assay; type: functional, cell-based; how it was run: as §6
SK-MEL-28 [20] = test: Cytotoxicity against human SK-MEL-28 cells expressing B-raf V600E mutant at 10 uM after 48 hrs by hexosaminidase assay; type: functional; conditions: SK-MEL-28, 48 h; how it was run: as §2
M14 [21] = test: Cytotoxicity against human M14 cells after 72 hrs by CellTiter-Glo luminescence assay; type: functional, cell-based; conditions: for IC50: M14, 72 h; how it was run: as §3
CHO-K1 = test: Selectivity ratio of IC50 for human M14 cells over IC50 for CHOK1 cells; type: functional
How it was run: (§7)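 Ratio of 72 h CellTiter-Glo IC50 values between the stated cell lines. Each IC50 comes from a 10-point 1:3 dose–response series and is the mean of three experiments ± standard deviation.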

A549 [22] = test: Selectivity ratio of IC50 for human M14 cells over IC50 for human A549 cells; type: functional; how it was run: as §7

SMILES: O=C1NC[C@H](Cc2ccccc2)N(C[C@@H]2CCCN2C[C@@H](CC2CCCCC2)N2C[C@H](Cc3ccc(O)cc3)N(CCc3ccccc3)C(=O)C2=O)C1=O
- IC50 [1]: 2.7 µM
- inhibition (B16-F10): Dose-dependent effect
- IC50 (A549 [2]): > 100 µM
- Activity (M14 [3]): inactive
- Activity (M14 [4]): inactive
- Activity (M14 [5]): inactive
- Activity (M14 [6]): 550%
- inhibition [7]: inactive
- inhibition (SK-MEL-28 [8]): Dose-dependent effect
- IC50 (SK-MEL-28 [8]; SK-MEL-28, 48 h): 0.56 µM
- Activity (M14 [9]): Active
- inhibition at 10 µM [10]: 100%
- Activity (M14 [11]): inactive
- Activity (M14 [12]): Dose-dependent effect
- IC50 [13]: > 100 µM
- Activity (M14 [14]): Dose-dependent effect
- inhibition [15]: inactive
- Activity (M14 [16]): inactive
- inhibition [17]: inactive
- Activity (M14 [18]): 400%
- Activity (M14 [19]): Active
- inhibition at 10 µM (SK-MEL-28 [20]): 100%
- inhibition (M14 [21]): Dose-dependent effect
- IC50 (M14 [21]): 3.6 µM

SMILES: CCC[C@H]1CNC(=O)C(=O)N1C[C@@H]1CCCN1C[C@@H](CC1CCCCC1)N1C[C@H](Cc2ccc(O)cc2)N(CCc2ccccc2)C(=O)C1=O
- IC50 (A549 [2]): 52 µM
- Ratio IC50 (CHO-K1): >10
- Ratio IC50 (A549 [22]): 5
- IC50 [13]: > 100 µM
- IC50 (M14 [21]): 8.8 µM
